A short description of test [1]: Her2 expression decrease, cell viability multiplex – SKBR3 breast tumor cells, AlphaScreen, ATP viability, primary screen (AID 461;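 active = Her2 level under about 52% in both replicate screens, with viability over 70% of control, limit read from the data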;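 as to Her2 level: lower value means less Her2 protein in the cells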;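 as to viability: percent of carrier control wells set as 100% viability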). Conditions: SKBR3 Her2 protein level, 18-24 h, measured here: SKBR3 viability, ATP luminescence, at 10 µM.
Test [2] addresses Receptor tyrosine-protein kinase erbB-2 (Homo sapiens) (UniProt P04626). The test is described as above. Conditions: 18-24 h, at 10 µM, stronger effect = lower value.
A short description of test [3]: reduced viability of SK-BR-3 breast cancer cells – cell-based, 24 h, human, pilot screen (AID 572;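 active = viability at or below 10% of carrier control in both of two separate runs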;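 also: compound exposure lasted between 18 and 24 h rather than exactly 24 h; 100% = carrier-treated control wells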). The following applies: SK-BR-3 viability, CellTiter-Glo luminescence, at 10 µM, stronger effect = lower value.
Test [4] in a line: HUVEC growth inhibition – cell-based, human, primary screen (AID 575).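 Also: 100% = median of untreated cell wells with 0.1% DMSO on each plate.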 Conditions: HUVEC proliferation, CellTiter-Glo luminescence, 72 h; at 10 µM; stronger effect = lower value. In outline:
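Test system: primary human umbilical vein endothelial cells. Quantity: 1250 cells/well. Compound: single 10 µM dose, 0.1% DMSO, from 5x medium stock. Timing: 72 h treatment at 37 °C. Detection: ATP-based CellTiter-Glo luminescent read. Benchmarks: vehicle and MePR control wells. Format: 384-well plates coated with collagen.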

The nature of test [5]: H69AR cell proliferation blockers – human, duplicate replicates, primary screen (AID 580;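 active = viability at or under a set limit in both replicates, limit being median viability minus 3 SD, cut at about 48% in these data, passing the limit was not always enough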;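 also: 100% = mean luminescence of untreated wells and 0% = no signal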). Conditions: H69AR lung tumor cells viability, ATP luminescence, 72 h; at 10 µM; stronger effect = lower value.
The nature of test [6]: MRP1 drug-resistance reversers in H69AR cells – cell-based, doxorubicin co-treatment, pilot screen (AID 601;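 active = viability loss from added drug above about 55%, and viability with drug at most 40%, in both replicates, limit read from the data, passing the limit was not always enough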). The following applies: CellTiter-Glo, 72 h, at 10 µM; for differential viability (reversal): stronger effect = higher value.
A short description of test [7]: yeast transport mutant growth inhibition pilot in 384-well plates, post-Golgi transport modulator project (AID 636; in the data active = inhibition above about 31%). The following applies: absorbance 615 nm, about 18 h, stronger effect = higher value.
The nature of test [8]: growth suppression of yeast trafficking mutant, preliminary HTS, modulators of trafficking downstream of Golgi apparatus project, 1536-format plate, OD 615 nm (AID 637; in the data active = inhibition above about 30%). The following applies: yeast transport mutant growth, absorbance 615 nm, 18 h; stronger effect = higher value.
Setting [9] is: H69AR cells + 2 uM doxorubicin, measured here: viability with 2 uM doxorubicin, stronger effect = lower value.
Setting [10] is: H69AR cells, compound alone cytotoxicity.

Structures are written as SMILES. Activity calls are given as the source filed them.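 The calls were made as follows, unless noted: active = viability at or below 30% in both replicate assays; inconclusive = viability at or below 30% in just one of the two assays; inactive = the rest.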

Chain of Receptor tyrosine-protein kinase erbB-2 (Homo sapiens) (P04626 whole entry, looked up): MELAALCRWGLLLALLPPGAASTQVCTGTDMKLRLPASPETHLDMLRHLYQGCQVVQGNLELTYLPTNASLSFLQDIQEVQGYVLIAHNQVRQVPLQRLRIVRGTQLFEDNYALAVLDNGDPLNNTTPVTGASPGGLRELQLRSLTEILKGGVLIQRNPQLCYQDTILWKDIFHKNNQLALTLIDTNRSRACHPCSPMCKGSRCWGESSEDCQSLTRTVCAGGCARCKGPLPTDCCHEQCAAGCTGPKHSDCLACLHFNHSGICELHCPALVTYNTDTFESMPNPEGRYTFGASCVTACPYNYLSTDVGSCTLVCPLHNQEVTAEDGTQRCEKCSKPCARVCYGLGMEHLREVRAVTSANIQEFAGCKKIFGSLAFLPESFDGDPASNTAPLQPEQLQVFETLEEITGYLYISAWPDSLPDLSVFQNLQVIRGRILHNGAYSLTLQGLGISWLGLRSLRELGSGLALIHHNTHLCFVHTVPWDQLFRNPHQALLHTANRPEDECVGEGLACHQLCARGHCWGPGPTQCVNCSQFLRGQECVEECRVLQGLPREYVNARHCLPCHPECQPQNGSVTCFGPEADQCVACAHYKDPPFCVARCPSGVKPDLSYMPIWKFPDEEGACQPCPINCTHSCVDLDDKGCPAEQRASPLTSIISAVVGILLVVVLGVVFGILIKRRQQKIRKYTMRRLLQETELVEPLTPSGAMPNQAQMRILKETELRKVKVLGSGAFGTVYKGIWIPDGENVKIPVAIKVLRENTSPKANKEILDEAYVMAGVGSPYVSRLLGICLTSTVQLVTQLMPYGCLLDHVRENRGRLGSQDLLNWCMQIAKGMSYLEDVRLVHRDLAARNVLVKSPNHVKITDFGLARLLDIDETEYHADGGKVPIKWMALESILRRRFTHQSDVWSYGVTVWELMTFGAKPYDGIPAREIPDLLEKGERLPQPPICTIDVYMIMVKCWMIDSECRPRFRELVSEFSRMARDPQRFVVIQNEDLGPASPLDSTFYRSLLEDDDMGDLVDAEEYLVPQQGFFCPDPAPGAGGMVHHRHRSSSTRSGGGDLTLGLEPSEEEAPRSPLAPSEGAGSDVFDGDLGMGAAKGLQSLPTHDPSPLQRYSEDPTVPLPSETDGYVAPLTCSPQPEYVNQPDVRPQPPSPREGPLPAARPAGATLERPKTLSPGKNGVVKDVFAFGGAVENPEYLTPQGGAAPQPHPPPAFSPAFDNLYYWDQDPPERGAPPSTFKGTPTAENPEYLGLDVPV

For `O=C(CSc1nnc(Cc2cc(=O)[nH]c(=O)[nH]2)n1-c1ccccc1)NCC1CCCO1` (stereo not given), the viability is 99% in test [1]; 99% (inactive) in test [3]; 96.1% (inactive) in test [4]; 98.4% (inactive) in test [5]; 95.4% in test [6] (setting [9]); 98.4% in test [6] (setting [10]). In test [2], the Her2 level was 84.5% (inactive). In test [6] (H69AR cells + 2 uM doxorubicin), the differential viability (reversal) was 3.05% (inactive). Moreover, the inhibition in test [7] was -6.8% (inactive); in test [8], -1.11% (inactive).
Consider `COCCn1c(SCC(=O)Nc2sc(C)c(C)c2C#N)nnc1C(C)C`, for which the viability in test [1] is 98%; in test [3] it was 98% (inactive); in test [4], 96% (inactive); in test [5] it was 89.6% (inactive); in test [6] (setting [9]) it was 92.8%; in test [6] (setting [10]) it was 89.6%. The Her2 level in test [2] was 92.5% (inactive). The differential viability (reversal) in test [6] (H69AR cells + 2 uM doxorubicin) is -3.22% (inactive). The inhibition was -0.13% (inactive) in test [7] and -4.35% (inactive) in test [8].
Take `CCCc1nc(N2CCOCC2)c(C#N)c2c1CCCC2`: the viability in test [1] is 81%; in test [3] it was 81% (inactive); in test [4], 81.5% (inactive); in test [5], 91.4% (inactive); in test [6] (setting [9]) it was 91.5%; in test [6] (setting [10]), 91.4%. Further, the Her2 level in test [2] is 86.5% (inactive). In test [6] (H69AR cells + 2 uM doxorubicin), the differential viability (reversal) is -0.135% (inactive). In addition, the results for the inhibition in test [7] and in test [8] were -0.13% (inactive) and 6.77% (inactive), respectively.
Take `COc1cccc(CNc2nc3nc(C)c(Cl)c(C)n3n2)c1`: the viability is 86.5% in test [1]; 86.5% (inactive) in test [3]; 95.1% (inactive) in test [4]; 83.6% (inactive) in test [5]; 83.3% in test [6] (setting [9]); 83.6% in test [6] (setting [10]). For the same compound, the Her2 level in test [2] is 99.5% (inactive). The differential viability (reversal) in test [6] (H69AR cells + 2 uM doxorubicin) is 0.33% (inactive). For the same compound, the results for the inhibition in test [7] and in test [8] were -4.93% (inactive) and -2.38% (inactive), respectively.
Turning to `COc1ccc(NC(=O)CCS(=O)(=O)c2ccc(OC)cc2)cc1`, the viability was 96% in test [1]; 96% (inactive) in test [3]; 94.8% (inactive) in test [4]; 83.4% (inactive) in test [5]; 93.2% in test [6] (setting [9]); 83.4% in test [6] (setting [10]). The Her2 level in test [2] is 104% (inactive). Further, in test [6] (H69AR cells + 2 uM doxorubicin), the differential viability (reversal) was -9.78% (inactive). Besides, the inhibition in test [7] is -0.4% (inactive); in test [8], -7.26% (inactive).
Take `COc1ccc(C)cc1S(=O)(=O)N1CCN(Cc2ccccc2)CC1`: the viability in test [1] is 98%; in test [3], 98% (inactive); in test [4], 96.1% (inactive); in test [5], 91.2% (inactive); in test [6] (setting [9]) it was 92.6%; in test [6] (setting [10]) it was 91.2%. Further, the Her2 level in test [2] is 94.5% (inactive). For the same compound, the differential viability (reversal) in test [6] (H69AR cells + 2 uM doxorubicin) was -1.38% (inactive). Moreover, the inhibition in test [7] is -2.24% (inactive); in test [8], 1.13% (inactive).
`CC(=O)NC1(c2nnnn2CCOC(=O)Nc2ccc(Cl)cc2)CCCCC1`: the viability in test [1] is 112%; in test [3], 112% (inactive); in test [4], 98.5% (inactive); in test [5], 98.5% (inactive); in test [6] (setting [9]), 85.4%; in test [6] (setting [10]), 98.5%. In test [2], the Her2 level was 89% (inactive). Further, in test [6] (H69AR cells + 2 uM doxorubicin), the differential viability (reversal) was 13% (inactive). Moreover, the inhibition was -3.29% (inactive) in test [7] and 8.69% (inactive) in test [8].
For the compound `CN(Cc1ccccc1)c1nc2c(c(=O)[nH]c(=O)n2C)n1Cc1ccccc1Cl`, the viability is 114% in test [1]; 114% (inactive) in test [3]; 82.2% (inactive) in test [4]; 85.4% (inactive) in test [5]; 80.4% in test [6] (setting [9]); 85.4% in test [6] (setting [10]). Also, in test [2], the Her2 level is 87.5% (inactive). In addition, the differential viability (reversal) in test [6] (H69AR cells + 2 uM doxorubicin) was 4.96% (inactive). For the same compound, the inhibition was -5.2% (inactive) in test [7] and 8.36% (inactive) in test [8].
For `Cc1cc(C)c(S(=O)(=O)Nc2cccnc2)c(C)c1`, the viability in test [1] was 100%; in test [3] it was 100% (inactive); in test [4], 105% (inactive); in test [5], 97.8% (inactive); in test [6] (setting [9]) it was 89.1%; in test [6] (setting [10]), 97.8%. Besides, in test [2], the Her2 level was 91% (inactive). In addition, in test [6] (H69AR cells + 2 uM doxorubicin), the differential viability (reversal) is 8.71% (inactive). The inhibition is -4.93% (inactive) in test [7] and -0.16% (inactive) in test [8].
As for `CCc1nnc(NC(=O)NCN2C(=O)C3C4C=CC(C4)C3C2=O)s1` (stereo not given), the viability in test [1] is 123%; in test [3] it was 123% (inactive); in test [4] it was 84.4% (inactive); in test [5] it was 95.5% (inactive); in test [6] (setting [9]), 93.8%; in test [6] (setting [10]) it was 95.5%. Moreover, the Her2 level in test [2] is 85.5% (inactive). Also, the differential viability (reversal) in test [6] (H69AR cells + 2 uM doxorubicin) is 1.7% (inactive). Further, the inhibition in test [7] was -6.44% (inactive); in test [8], -5.24% (inactive).
For `O=S(=O)(NCCCCCNS(=O)(=O)c1ccccc1)c1ccccc1`, the viability is 92.5% in test [1]; 92.5% (inactive) in test [3]; 112% (inactive) in test [4]; 93.2% (inactive) in test [5]; 107% in test [6] (setting [9]); 93.2% in test [6] (setting [10]). Further, the Her2 level in test [2] is 90.5% (inactive). Moreover, the differential viability (reversal) in test [6] (H69AR cells + 2 uM doxorubicin) was -13.4% (inactive). Moreover, the figures for the inhibition in test [7] and in test [8] were -4% (inactive) and -3.39% (inactive), respectively.
Consider `Cc1nc2ccc(NC(=O)N3CCC(c4ccccc4)C3)cc2nc1C` (stereo not given), for which the viability in test [1] is 101%; in test [3], 101% (inactive); in test [4], 57.7% (inactive); in test [5], 74.8% (inactive); in test [6] (setting [9]), 65.4%; in test [6] (setting [10]), 74.8%. Moreover, in test [2], the Her2 level is 93.5% (inactive). Further, the differential viability (reversal) in test [6] (H69AR cells + 2 uM doxorubicin) is 9.41% (inactive). Besides, the inhibition was -4.21% (inactive) in test [7] and -1.43% (inactive) in test [8].
Regarding `O=C(COC(=O)c1cc(-c2ccco2)nc2ccccc12)NCc1ccc2c(c1)OCO2`, the viability in test [1] was 97%; in test [3], 97% (inactive); in test [4], 72.2% (inactive); in test [5], 96.8% (inactive); in test [6] (setting [9]), 85.5%; in test [6] (setting [10]), 96.8%. The Her2 level in test [2] was 93% (inactive). The differential viability (reversal) in test [6] (H69AR cells + 2 uM doxorubicin) is 11.3% (inactive). Further, the inhibition in test [7] is -5.75% (inactive); in test [8], -10.3% (inactive).
With `O=C(O)c1cccc(S(=O)(=O)N2CCOCC2)c1`, the viability in test [1] is 118%; in test [3], 118% (inactive); in test [4], 95% (inactive); in test [5], 98.9% (inactive); in test [6] (setting [9]), 95.5%; in test [6] (setting [10]) it was 98.9%. Further, the Her2 level in test [2] was 121% (inactive). For the same compound, in test [6] (H69AR cells + 2 uM doxorubicin), the differential viability (reversal) was 3.4% (inactive). The inhibition in test [7] is -1.37% (inactive); in test [8] it was 11.3% (inactive).
